# Source: PubChem
# This is a sample that favours compounds with a hit; in the whole collection about 2.3% have one here.
# TRPC4 potent = TRPC4 (mouse) allosteric potentiation | HEK293 TRPC4beta/mu-opioid, DAMGO EC20, Fluo-4 Ca2+ flux; stronger effect = higher value | 310,000 compounds, 0.42% hits | B-score at 10 µM | AID 2227 | Q9QUQ5;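 active means B-score of calcium response area above 5 SD of library B-scores, with initial fluorescence ratio within 5 SD of library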;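 further: B-score of integrated fluorescence ratio over time as area under calcium response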
# TRPC6 inh = mouse TRPC6 channel inhibition. HEK293-TRPC6, membrane potential dye, ACh-evoked depolarization; stronger effect = lower value. Q61143. B-score at 10 µM. 310,000 compounds, 1.1% hits;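 active means B-score under library mean minus 3 SD, initial fluorescence not abnormally high, positive integrated signal ratio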;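 further: B-score derived from integrated fluorescence ratio over the kinetic read; more negative B-score means stronger inhibition of depolarization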
# TRPC6 act = mouse TRPC6 channel activation. HEK293-TRPC6 membrane potential dye fluorescence; stronger effect = higher value. B-score at 10 µM. 310,000 compounds, 0.13% hits;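 active means B-score of the integrated fluorescence ratio above library mean plus 3 SD, and starting fluorescence ratio within library mean plus 5 SD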;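 further: higher score means more depolarization so channel activation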
# TRPC4 agonist = activators of mouse TRPC4 channel | Q9QUQ5 | HEK293 TRPC4beta/mu-opioid, Fluo4 calcium fluorescence; stronger effect = higher value | B-score at 10 µM | 310,000 compounds, 0.49% hits | AID 2237;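 active means B-score above 5 SD of library B-scores, and initial fluorescence ratio not above library mean plus 5 SD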;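 further: positive B-score marks a calcium rise read as TRPC4 activation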
#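 Assay system: HEK293 stable line with TRPC4beta plus mu-opioid receptor; schedule: 45 min room-temperature Fluo4 loading, 110 s read; technique: kinetic Fluo4 calcium fluorescence; evaluation: integrated baseline-normalised fluorescence ratio, converted to per-well B score; controls: buffer (low) and maximal DAMGO (high)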
# TRPC4 inh = blocks the mouse TRPC4 cation channel; AID 2247; 300,000 compounds, 0.39% hits; HEK293 TRPC4beta/mu-opioid, DAMGO-evoked Fluo4 calcium flux; stronger effect = lower value; B-score at 10 µM; Q9QUQ5;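 active means B-score over 3 SD under the library average, no early fluorescence shift, positive overall ratio signal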
#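 test system = HEK293 cells with stable TRPC4beta plus mu-opioid receptor expression | detection = Fluo4 Ca2+ flux fluorescence | read-out = integrated fluorescence ratio relative to baseline, converted to per-well B score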
# Numbers without * were called inactive; i = inactive.
SMILES,TRPC4 potent,TRPC6 inh,TRPC6 act,TRPC4 agonist,TRPC4 inh
COCCNC(=O)/C(C#N)=C/c1cc(C(C)C)c(OC)cc1C,17*,i,i,i,i
CSCCC(NC(=O)c1ccco1)C(=O)OC(C)C(=O)NC(=O)NC1CCCCC1 (stereo not given),i,i,i,70*,i
CCCC(=O)Nc1c(-c2ccccc2)c(=O)c(C)nn1-c1ccc(Cl)cc1,i,i,i,78*,i
CC1(c2ccc(OC(F)F)cc2)NC(=O)N(CC(=O)c2ccc3c(c2)OCO3)C1=O (stereo not given),i,i,i,62*,i
Cc1coc2cc3oc(=O)c(CCC(=O)N[C@@H](CCCNC(N)=O)C(=O)O)c(C)c3cc12,i,i,i,i,i
CC1CCN(CCCCOc2ccccc2-c2ccccc2)CC1,i,i,i,i,i
Cc1ccc(S(=O)(=O)N2CCN(C(=O)COC(=O)C3CCC3)CC2)cc1,i,i,i,i,i
Cc1cc(C)n(CC(=O)NC2CCCN(Cc3ccc(Cl)cc3)C2)n1 (stereo not given),i,i,i,50*,i
CC1CCCCN1S(=O)(=O)c1ccc(C(=O)Nc2sccc2C(N)=O)cc1 (stereo not given),11*,i,i,i,i
NNc1nc2cc3c(cc2s1)OCCO3,i,i,i,i,i
CC1CC(C)CN(CCCNC(=O)COc2cc(=O)n(C)c3ccccc23)C1 (stereo not given),10*,i,i,85*,i
Cc1cc(Cl)ccc1OC(C)C(=O)Nc1ccccc1N1CCOCC1 (stereo not given),22*,i,i,i,i
COc1ccc(C)cc1N(C(=O)c1snc(C(N)=O)c1N)C(C(=O)NC1CCCCC1)c1ccc(C)o1 (stereo not given),i,i,i,i,-11*
Cc1ccc(C(=O)C(c2ccccc2)N2Cc3ccccc3C2=N)cc1 (stereo not given),i,i,i,210*,i
CC(C)c1ccccc1NS(=O)(=O)c1cccs1,i,i,i,i,i
O=C(N/N=C/c1ccc2c(c1)OCO2)C1COc2ccccc2O1 (stereo not given),i,i,i,i,i
CN1CCN(c2ccc(S(=O)(=O)N3CCCCC3)cc2NC(=O)COc2cccc(Cl)c2)CC1,13*,i,i,i,i
CC(C)(C)c1cc(CCC(=O)NNC(=O)c2ccco2)cc(C(C)(C)C)c1O,i,i,i,i,i
O=C(NCCCNC(=O)c1cnccn1)c1cccc(F)c1,i,i,i,i,i
COc1cccc(-n2c(CCn3nc(C)c([N+](=O)[O-])c3C)n[nH]c2=S)c1,i,i,i,i,i
COc1cccc(N=Nc2c(N)[nH][nH]c2=O)c1,14*,i,i,i,i
CCc1cccc(OCC(=O)Nc2c[nH]c(=O)[nH]c2=O)c1,i,i,i,i,i
N#CCSc1nnc2sc3ccccc3n12,i,i,i,i,i
O=c1c(C=NCCN2CCNCC2)c(-c2ccccc2)[nH]n1-c1ccc([N+](=O)[O-])cc1,i,-6.6*,i,i,i
COc1cc(/C=C2/C(=O)NN(c3cccc(C)c3)C2=O)ccc1OC(=O)c1ccco1,22*,i,i,i,i
CCC1CCCCN1S(=O)(=O)c1ccc(NC(=O)C2CCCO2)cc1 (stereo not given),i,i,i,i,i
CCCN(CC#CC(O)(c1ccccc1)c1cccnc1)CCC (stereo not given),i,i,i,i,i
NC(=O)COC(=O)C1c2ccccc2Oc2ccccc21,i,i,i,i,i
CCOC(=O)C1CCN(C(=O)Cn2nc(C)n3cccc3c2=O)CC1,i,i,i,i,i
O=C(Cc1cccs1)NNC(=S)NC(=O)c1ccc(F)c(F)c1,i,i,i,60*,i
